According to ChEMBL document CHEMBL3826951, “Discovery of Benzocycloalkane Derivatives Efficiently Blocking Bacterial Virulence for the Treatment of Methicillin-Resistant S. aureus (MRSA) Infections by Targeting Diapophytoene Desaturase (CrtN)” (J Med Chem, 2016):
Active and inactive are the calls of the source. The calls are words filed in the database; no cut-off is given here.

Key:
Staphylococcus aureus [1] = assay: (§1) Attenuation of methicillin-resistant Staphylococcus aureus USA400 MW2 virulence in BALB/c mouse systemic infection model assessed as decrease in bacterial burden in liver at 200 mg/kg, ip administered every 12 hrs for 108 hrs followed by bacterial challenge after first 12 hrs of compound dosing measured 5 days post infection; format: functional
Procedure, shortened: (§2)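 Female BALB/c mice, 6-8 weeks old. Dosed ip every 12 h for 108 h. Challenged with 100 µL at 12 h: 1.6 × 10^8 CFU Mu50 or 4 × 10^7 CFU USA400 MW2. Sacrificed 5 days post-infection. Livers and kidneys homogenised in PBS/0.1% Triton X-100, serially plated on TSA, CFU counted; two-tailed Mann-Whitney.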

[2] = target: T1, 4,4'-diapophytoene synthase (Staphylococcus aureus, UniProt A9JQL9); assay: Inhibition of Staphylococcus aureus ATCC 27659 full length His-tagged dehydrosqualene synthase expressed in Escherichia coli BL21 (DE3) cells assessed as reduction in staphyloxanthin pigment formation after 72 hrs by spectrophotometric analysis
T1 sequence (A9JQL9 whole entry): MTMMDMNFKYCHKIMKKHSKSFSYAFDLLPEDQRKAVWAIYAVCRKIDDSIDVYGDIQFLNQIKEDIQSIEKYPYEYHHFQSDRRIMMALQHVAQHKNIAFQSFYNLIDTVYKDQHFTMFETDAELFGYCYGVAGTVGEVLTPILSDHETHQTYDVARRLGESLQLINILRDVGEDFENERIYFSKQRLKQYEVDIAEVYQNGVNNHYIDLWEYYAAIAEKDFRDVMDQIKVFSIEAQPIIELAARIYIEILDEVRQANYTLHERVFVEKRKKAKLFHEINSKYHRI

Staphylococcus aureus [3] = assay: as §1, with “Mu 50” for “USA400 MW2”, “survival” for “burden”, “50” for “200”; format: functional; settings: Mu50; procedure, shortened: as §2
Staphylococcus aureus [4] = assay: as §1, with “50” for “200”; format: functional; procedure, shortened: as §2
Staphylococcus aureus [5] = assay: as §1, with “Mu 50” for “USA400 MW2”, “survival” for “burden”, “kidney” for “liver”; format: functional, Mu50; procedure, shortened: as §2
Staphylococcus aureus [6] = assay: as §1, with “Mu 50” for “USA400 MW2”, “survival” for “burden”, “kidney” for “liver”, “50” for “200”; format: functional; settings: Mu50; procedure, shortened: as §2
Staphylococcus aureus [7] = assay: as §1, with “Mu 50” for “USA400 MW2”, “survival” for “burden”; format: functional, Mu50; procedure, shortened: as §2

In the case of `O=P([O-])([O-])C(CCCc1cccc(Oc2ccccc2)c1)S(=O)(=O)[O-].[K+].[K+].[K+]` (configuration not stated), the Activity (Staphylococcus aureus [1]) is reported as 1.59 log10CFU, the IC50 [2] is reported as 83.4 nM and the Activity (Staphylococcus aureus [3]) is reported as “Active”. The Activity (Staphylococcus aureus [4]) was “inactive”, the Activity (Staphylococcus aureus [5]) was 0.3 log10CFU and the Activity (Staphylococcus aureus [6]) was “inactive”. The Activity (Staphylococcus aureus [7]) was 2.84 log10CFU.
